{"data": "Published values of several laboratories", "target": "MAP kinase-interacting serine/threonine-protein kinase 1 (MKNK1, Homo sapiens, UniProt Q9BUB5)", "note": "Protocols differ between the studies behind these lines."}
{"SMILES": "Cn1cncc1[C@](O)(COc1ccc(C#N)cc1-c1ccc(OC(F)(F)F)cc1)c1ccc(C#N)cc1", "observed": "cell-free assay", "method": "competition with immobilised ligand", "tested at": "1 µM", "quantity": "remaining binding", "value": "68%"}
{"SMILES": "COc1cc(Nc2ncc(F)c(Nc3ccc4c(n3)NC(=O)C(C)(C)O4)n2)cc(OC)c1OC", "observed": "binding", "method": "competition with immobilised ligand", "tested at": "10 µM", "quantity": "inhibition", "value": "9%"}
{"SMILES": "Cc1nn(C)cc1-c1nc2c(N3CCN(Cc4ccc(Cl)cc4)CC3)c(Cl)cnc2[nH]1", "observed": "binding", "method": "competition with immobilised ligand", "tested at": "1 µM", "quantity": "remaining binding", "value": "100%"}
{"SMILES": "N#CC1(c2ccccn2)CCN(Cc2cc(C(=O)O)c(=O)n3ccccc23)CC1", "observed": "cell-free assay", "method": "competition with immobilised ligand", "tested at": "1 µM", "quantity": "remaining binding", "value": "85%"}
{"SMILES": "CC(C)(C)c1cc(C=C(C#N)C#N)cc(Br)c1O", "observed": "enzyme activity", "mode": "inhibitor", "tested at": "0.5 µM", "quantity": "remaining activity", "value": "95.9%"}
{"SMILES": "Nc1ncc(-c2nc(N3CCOCC3)nc(N3CCOCC3)n2)c(C(F)F)n1", "observed": "binding", "method": "competition with immobilised ligand", "tested at": "10 µM", "quantity": "remaining binding", "value": "45%"}
{"SMILES": "O=c1[nH]c2ccccc2n1C1CCN(Cc2ccc(-c3[nH]c4cc5ncnc5cc4nc3-c3ccccc3)cc2)CC1", "observed": "cell-free assay", "tested at": "0.5 µM", "quantity": "remaining signal", "value": "104%"}
{"SMILES": "COc1ncccc1-c1cnn2ccc(N3CCN(C(=O)OC(C)C)CC3)nc12", "observed": "binding", "method": "competition with immobilised ligand", "tested at": "1 µM", "quantity": "remaining binding", "value": "100%"}
